In brackets after ≈: the same amount, converted by molar mass.
Legend:
[1] = WHO-TDR: Cytotoxicity; assay type: toxicity, cell-based; conditions: human, MRC5 cells
Plasmodium falciparum K1 = assay: WHO-TDR: Malaria; assay type: functional, organism-based, Homo sapiens; conditions: Erythrocyte
In short: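 Antiplasmodial potency, expressed as IC50, was measured in a whole-organism assay on intra-erythrocytic Plasmodium falciparum K1 in human red blood cells. The screened library held 10,000 diverse compounds from Life Chemicals.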

Trypanosoma cruzi = assay: WHO-TDR: Chagas disease; assay type: functional, organism-based, Homo sapiens; conditions: MRC5
In short: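 A diverse library of 10,000 compounds from Life Chemicals, filtered for drug-likeness and reactive groups, was screened against intracellular amastigotes of Trypanosoma cruzi Tulahuen CL2 beta-galactosidase strain. The parasites were grown in MRC-5SV2 human lung fibroblast host cells, and a reference drug served as positive control under previously published standard procedures. Antiparasitic potency is given as IC50.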

[2] = system: Trypanosoma brucei brucei; assay: WHO-TDR: Human African Trypanosomiasis (HAT); assay type: functional, organism-based; conditions: Squib-427
In short: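 Antiparasitic potency is reported as IC50. The screen covered 10,000 compounds from a diverse Life Chemicals library, filtered for drug-likeness and reactive groups, tested on whole bloodstream-form Trypanosoma brucei of the Squib 427 strain.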

Leishmania infantum = assay: WHO-TDR: Leishmaniasis; assay type: functional, organism-based, Mus musculus; conditions: Macrophage
In short: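 Antiparasitic potency, reported as IC50, was measured against intracellular Leishmania infantum amastigotes. The parasite strain was MHOM/MA(BE)/67, and murine peritoneal macrophages served as host cells for the screen of a 10,000-compound diverse library from Life Chemicals.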

Onchocerca lienalis [3] = assay: (§1) WHO-TDR: Onchocerciasis; assay type: functional; design: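 at 12.5 µM on microfilariae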
In short: (§2)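 Whole-organism screen of a 10,000-compound diverse library from Life Chemicals, filtered for drug-likeness and reactive groups, against microfilariae of Onchocerca ochengi or Onchocerca lienalis, used as animal-pathogen stand-ins for the human parasite. The assay followed previously published standard procedures, with reference drugs as positive controls. Activity is reported as percent inhibition and as IC50.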

Onchocerca lienalis [4] = assay: as §1; assay type: functional, organism-based; in short: as §2
Schistosoma mansoni [5] = assay: (§3) WHO-TDR: Schistosomiasis; assay type: functional; design: concentration or dose not given beside the values
In short: (§4)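 Whole-organism screen of a 10,000-compound diverse library from Life Chemicals, filtered for drug-likeness and reactive groups, against larval and/or adult worms of Schistosoma mansoni Puerto Rican strain. The assay followed previously published standard procedures, with a reference drug as positive control. Activity is reported as percent inhibition and as IC50.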

Schistosoma mansoni [6] = assay: as §3; assay type: functional, organism-based; in short: as §4
Brugia malayi [7] = assay: (§5) WHO-TDR: Lymphatic Filariasis; assay type: functional; design: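 tested at 10 µM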
In short: as §2, with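 “Brugia malayi microfilariae.” for “microfilariae of Onchocerca ochengi or Onchocerca lienalis, used as animal-pathogen stand-ins for the human parasite.”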

Brugia malayi [8] = assay: as §5; assay type: functional, organism-based
In short: as §2, with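 “Brugia malayi microfilariae.” for “microfilariae of Onchocerca ochengi or Onchocerca lienalis, used as animal-pathogen stand-ins for the human parasite.”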

Brugia malayi [9] = assay: as §5; assay type: functional; design: concentration or dose not given beside the values; remark: listed apart in the source
In short: as §2, with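 “Brugia malayi microfilariae.” for “microfilariae of Onchocerca ochengi or Onchocerca lienalis, used as animal-pathogen stand-ins for the human parasite.”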

Brugia malayi [10] = assay: as §5; assay type: functional, organism-based; remark: listed apart in the source
In short: as §2, with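 “Brugia malayi microfilariae.” for “microfilariae of Onchocerca ochengi or Onchocerca lienalis, used as animal-pathogen stand-ins for the human parasite.”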

Row | SMILES | IC50 [1] [µg/mL] | IC50 (Plasmodium falciparum K1) [µg/mL] | IC50 (Trypanosoma cruzi) [µg/mL] | IC50 [2] [µg/mL] | IC50 (Leishmania infantum) [µg/mL] | % Inhibition (Onchocerca lienalis [3]) [%] | IC50 (Onchocerca lienalis [4]) [µg/mL] | % Inhibition (Schistosoma mansoni [5]) [%] | IC50 (Schistosoma mansoni [6]) [µM] | % Inhibition (Brugia malayi [7]) [%] | IC50 (Brugia malayi [8]) [µM] | % Inhibition (Brugia malayi [9]) [%] | IC50 (Brugia malayi [10]) [nM]
1 | O=C(Nc1nc(-c2ccccn2)cs1)c1ccc(Cl)s1 | 4.39 (≈ 13.6 µM) | 0.564 (≈ 1.75 µM) | < 0.0965 | 0.309 (≈ 0.96 µM) | 1.9 (≈ 5.9 µM) | 100 | 0.344 (≈ 1.07 µM) | – | – | – | – | – | –
2 | CN(C)CCCN(C(=O)c1cc(-c2cccs2)nc2ccccc12)c1nc2c(F)cccc2s1 | 4.21 (≈ 8.58 µM) | 1.2 (≈ 2.44 µM) | 4.32 (≈ 8.81 µM) | 0.383 (≈ 0.781 µM) | 5.12 (≈ 10.4 µM) | 0 | – | 100 | 4.3 | – | – | – | –
3 | Cc1cccc(-n2nc3c(c2NC(=O)Nc2cccc(Cl)c2)CSC3)c1 | > 11.5 | > 11.5 | 9.48 (≈ 24.6 µM) | > 11.5 | 3.74 (≈ 9.71 µM) | 33.34 | – | 25 | – | 100 | 1.77 | 100 | 260
4 | CCOC(=O)c1ccc(NC(=O)CSc2nnc(NC(=O)C34CC5CC(CC(C5)C3)C4)s2)cc1 | > 15 | > 15 | > 15 | > 15 | > 15 | 40 | – | 0 | – | 100 | 5.95 | 100 | 7070
5 | O=C(Nc1nnc(S)s1)c1cc(Br)ccc1Cl | > 10.5 | > 10.5 | > 10.5 | > 10.5 | > 10.5 | 0 | – | 0 | – | 0 | – | 100 | 853
6 | COC(=O)c1c(NC(=O)c2cc3ccccc3oc2=O)sc2c1CCN(Cc1ccccc1)C2 | 8.92 (≈ 18.8 µM) | > 15.3 | 0.637 (≈ 1.34 µM) | > 15.3 | 4.96 (≈ 10.5 µM) | 0 | – | 0 | – | 100 | – | 100 | 2970
7 | CC(C)N1CCc2c(sc(NC(=O)c3cc4c(ccc5ccccc54)oc3=O)c2C(N)=O)C1 | 0.416 (≈ 0.901 µM) | 0.572 (≈ 1.24 µM) | 0.149 (≈ 0.323 µM) | 0.478 (≈ 1.04 µM) | 0.484 (≈ 1.05 µM) | -1 | – | 0 | – | 100 | 0.53 | 100 | 530
8 | Cc1ccc(S(=O)(=O)Nc2ccccc2C(=O)Nc2nc3c(s2)Cc2ccccc2-3)cc1 | 2.51 (≈ 5.44 µM) | > 13.8 | 4.98 (≈ 10.8 µM) | 3.6 (≈ 7.79 µM) | 4.48 (≈ 9.71 µM) | 0 | – | 0 | – | 25 | – | 100 | 1180
9 | O=C(Nc1nc2c(s1)CSc1ccccc1-2)C1COc2ccccc2O1 (configuration not stated) | 2.62 (≈ 6.86 µM) | 4.75 (≈ 12.4 µM) | 0.502 (≈ 1.31 µM) | 0.367 (≈ 0.96 µM) | 0.782 (≈ 2.04 µM) | 100 | 1.42 (≈ 3.71 µM) | 100 | – | 33.33 | – | 0 | –
10 | O=C(COc1cccc2c1CCN(Cc1ccccc1F)C2=O)N1CCC(Cc2ccccc2)CC1 | 4.56 (≈ 9.37 µM) | 4.54 (≈ 9.33 µM) | 0.557 (≈ 1.14 µM) | 0.473 (≈ 0.971 µM) | 4.73 (≈ 9.71 µM) | 0 | – | 0 | – | 100 | 5.19 | 100 | 4950
11 | CCn1nnc2c(N3CCN(C(c4ccccc4)c4ccccc4)CC3)ncnc21 | > 12 | > 12 | 3.62 (≈ 9.06 µM) | 3.83 (≈ 9.6 µM) | > 12 | 100 | 1.48 (≈ 3.7 µM) | 0 | – | 0 | – | – | –
12 | CCOC(=O)N1CCc2c(sc(NC(=O)c3nc4ccccc4s3)c2C(N)=O)C1 | 4.58 (≈ 10.6 µM) | 0.746 (≈ 1.73 µM) | 1.52 (≈ 3.54 µM) | 4.18 (≈ 9.71 µM) | 4.18 (≈ 9.71 µM) | 100 | 1.75 (≈ 4.06 µM) | 100 | 6.7 | – | – | – | –
13 | Cc1ccc(NC(=O)c2oc3ccccc3c2NC(=O)CC(c2ccccc2)c2ccccc2)cc1C | > 14.7 | > 14.7 | > 14.7 | > 14.7 | 4.75 (≈ 9.71 µM) | 0 | – | 100 | 6.7 | – | – | – | –
14 | CCSc1nnc(NC(=O)CSc2nncc(=O)[nH]2)s1 | 1.95 (≈ 5.92 µM) | > 9.91 | 3.09 (≈ 9.35 µM) | 3.13 (≈ 9.49 µM) | 3.21 (≈ 9.71 µM) | 0 | – | 100 | 5.2 | – | – | – | –
15 | O=C(CSc1nncc(=O)[nH]1)Nc1ccc(Br)cc1 | 1.76 (≈ 5.15 µM) | 0.966 (≈ 2.83 µM) | 2.82 (≈ 8.26 µM) | 3.24 (≈ 9.49 µM) | > 10.2 | 0 | – | 100 | 5.2 | – | – | – | –
16 | Cc1ccc(NC(=O)CSc2nncc(=O)[nH]2)cc1Cl | 2.55 (≈ 8.2 µM) | 3.64 (≈ 11.7 µM) | 2.99 (≈ 9.61 µM) | 2.91 (≈ 9.37 µM) | > 9.32 | 0 | – | 100 | 4.5 | – | – | – | –
17 | O=C(CSc1nncc(=O)[nH]1)Nc1cc(C(F)(F)F)ccc1Cl | > 10.9 | > 10.9 | > 10.9 | > 10.9 | > 10.9 | 0 | – | 100 | 6.3 | – | – | – | –
18 | Cc1nc(-c2ccccc2)sc1C(=O)Nc1cccc(-c2cn3c(n2)SCC3)c1 | 8.81 (≈ 21.1 µM) | 10.4 (≈ 24.8 µM) | 10.5 (≈ 25 µM) | > 12.6 | 4.07 (≈ 9.71 µM) | 0 | – | 100 | 2.7 | – | – | – | –
19 | CN(C)CCCN(C(=O)/C=C/c1ccccc1Cl)c1nc2cc3c(cc2s1)OCO3 | 0.462 (≈ 1.04 µM) | 1.44 (≈ 3.25 µM) | 0.408 (≈ 0.919 µM) | 0.428 (≈ 0.964 µM) | 0.467 (≈ 1.05 µM) | 0 | – | 100 | 4.3 | – | – | – | –
20 | COc1cc(OC)cc(C(=O)N(CCCN(C)C)c2nc3c(C)c(C)ccc3s2)c1 | 2.84 (≈ 6.64 µM) | 1.13 (≈ 2.64 µM) | 4.66 (≈ 10.9 µM) | 0.456 (≈ 1.07 µM) | 4.51 (≈ 10.5 µM) | 0 | – | 100 | 5.7 | – | – | – | –
21 | COc1ccc(N2CCCS2(=O)=O)cc1NC(=O)c1cc(Cl)ccc1OC | > 12.3 | > 12.3 | 5.04 (≈ 12.3 µM) | 4.31 (≈ 10.5 µM) | 0.399 (≈ 0.971 µM) | 13.3 | – | 100 | 4.3 | – | – | – | –
22 | O=C(NCc1nnnn1-c1ccc(Cl)cc1)C1c2ccccc2Oc2ccccc21 | > 12.5 | > 12.5 | > 12.5 | > 12.5 | > 12.5 | 0 | – | 100 | 6.6 | – | – | – | –
23 | CCOc1ccc(C(=O)Nc2ccc(Nc3nc(C)cc(N(CC)CC)n3)cc2)cc1OCC | 3.94 (≈ 8.5 µM) | 0.51 (≈ 1.1 µM) | 0.428 (≈ 0.922 µM) | 4.4 (≈ 9.49 µM) | 4.5 (≈ 9.71 µM) | 20 | – | 100 | 8.3 | – | – | – | –
24 | CCN(CC)c1cc(C)nc(Nc2ccc(NC(=O)c3c(F)cccc3F)cc2)n1 | 2.86 (≈ 6.95 µM) | 0.77 (≈ 1.87 µM) | 0.26 (≈ 0.632 µM) | 3.63 (≈ 8.81 µM) | 3.9 (≈ 9.49 µM) | -1 | – | 100 | 7.4 | – | – | – | –
25 | CCN(CC)c1cc(C)nc(Nc2ccc(NC(=O)c3cccs3)cc2)n1 | 2.96 (≈ 7.76 µM) | 0.378 (≈ 0.99 µM) | 0.295 (≈ 0.773 µM) | 0.472 (≈ 1.24 µM) | 3.7 (≈ 9.71 µM) | -1 | – | 100 | 4.7 | – | – | – | –
26 | COc1cc(C)c(Cl)cc1S(=O)(=O)Nc1ccc(Nc2nc(C)cc(N3CCOCC3)n2)cc1 | > 15.1 | > 15.1 | > 15.1 | > 15.1 | > 15.1 | 46.7 | – | 100 | 5.1 | – | – | – | –
27 | COc1ccc(C(=O)C[n+]2cc(-c3ccc(OC)cc3)n3c2CCCCC3)cc1 | 0.572 | 0.505 | < 0.141 | 3.73 | 4.58 | 0 | – | 50 | – | 50 | – | 99 | 2990
28 | Cn1ncc2c(N3CCOCC3)nc(NCCc3c[nH]c4ccccc34)nc21 [TDR79432] | 3.75 (≈ 9.93 µM) | 5.13 (≈ 13.6 µM) | 2.69 (≈ 7.11 µM) | > 11.3 | > 11.3 | 0 | – | 100 | 3.8 | – | – | – | –
